Columns and labels:
[1] = tested on: SR Ca^2+ overload related tachyarrhythmias in CPVT; conditions: cited from earlier work
ICR mice [2] = assay: H&E staining pathological examination of heart; format: in vivo; conditions: 12 h after intravenous injection, n = 6
Outline: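 Twelve hours after intravenous dosing (test compound at 5 mg/kg peptide equivalent, free peptide, empty carrier or control; n = 6), heart tissue was fixed in 4 % paraformaldehyde. It then underwent routine hematoxylin-eosin staining for histopathological examination.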

RyRs = conditions: read-out: affinity between OpiCa1 and RyRs; cited from earlier work
H9C2 cells = assay: Flow cytometry, Annexin V-FITC / propidium iodide apoptosis; format: cell-based, rat; conditions: 100 μM OpiCa1, 12 h, Annexin V-FITC/PI flow cytometry
ICR mice [3] = assay: Blood biochemical examinations; format: in vivo; conditions: i.v. 5 mg/kg OpiCa1 equivalent, 12 h, n = 6
Outline: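 Blood was drawn from the inner canthus into anticoagulant tubes 12 h after dosing and assayed for ALT, AST, CK, CK-MB, LDH, creatinine and uric acid. Data are mean ± SD; two-group comparisons used two-tailed Mann-Whitney tests.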

[4] = Plasma OpiCa1 concentration in vivo by ELISA; conditions: mice, injection of free OpiCa1 5 mg/kg
cardiac tissue = assay: Cardiac immunohistochemistry with OpiCa1 polyclonal antibody; format: in vivo; conditions: mice, 12 h, self-prepared OpiCa1 polyclonal antibody, n = 6; in words

Substance	antagonism of SR Ca^2+ overload related tachyarrhythmias [1]	pathological examination of heart (H&E) (ICR mice [2])	Kd (RyRs) [nM]	proportion of apoptotic cells (H9C2 cells)	cardiac function (CK, CK-MB, and LDH) (ICR mice [3])	liver function (ALT and AST) (ICR mice [3])	renal function (Crea and UA) (ICR mice [3])	time to complete disappearance from plasma [4] [h]	distribution in cardiac tissue by immunohistochemistry (cardiac tissue)
Imperacalcin	can antagonize SR Ca^2+ overload related tachyarrhythmias such as PVCs and non-sustained BVTs in CPVT	–	–	–	–	–	–	–	–
Opicalcin1 [OpiCa1]	–	clear myocardial fibers and stripes	~0.3	about 1.5%	no significant differences	no significant differences	no significant differences	≤ 48	significantly distributed in cardiac tissue

From PMC10682124 (Materials Today Bio, 2023)
